From ChEMBL document CHEMBL4342476, “Identification of RIPK3 Type II Inhibitors Using High-Throughput Mechanistic Studies in Hit Triage” (ACS Med Chem Lett, 2020)

Columns and labels:
[1] = target: T1, Receptor-interacting serine/threonine-protein kinase 3 (Homo sapiens, UniProt Q9Y572); experiment: Displacement of fluorescein labeled ATP probe from full length His/GST-tagged RIPK3 (unknown origin) incubated for 60 mins by HTRF assay
Target sequence in this assay (Q9Y572 whole entry): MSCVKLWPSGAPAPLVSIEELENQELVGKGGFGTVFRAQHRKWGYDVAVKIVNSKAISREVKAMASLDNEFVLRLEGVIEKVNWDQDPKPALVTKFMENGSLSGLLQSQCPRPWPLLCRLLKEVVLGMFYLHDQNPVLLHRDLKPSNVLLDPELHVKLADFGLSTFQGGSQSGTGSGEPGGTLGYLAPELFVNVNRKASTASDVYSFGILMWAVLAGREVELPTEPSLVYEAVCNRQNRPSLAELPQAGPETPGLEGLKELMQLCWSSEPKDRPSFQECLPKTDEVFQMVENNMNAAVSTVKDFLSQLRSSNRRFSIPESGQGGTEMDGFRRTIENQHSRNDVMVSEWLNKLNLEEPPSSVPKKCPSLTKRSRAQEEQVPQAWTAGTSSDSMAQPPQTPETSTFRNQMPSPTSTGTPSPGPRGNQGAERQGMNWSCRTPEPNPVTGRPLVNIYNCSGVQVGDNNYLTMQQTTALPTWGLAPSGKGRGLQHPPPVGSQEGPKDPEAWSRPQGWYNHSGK

[2] = target: T2, Receptor-interacting serine/threonine-protein kinase 1 (Homo sapiens, UniProt Q13546); experiment: Displacement of fluorescein labeled ATP probe from His/GST-tagged RIPK1 (unknown origin) incubated for 60 mins by HTRF assay
T2 sequence (Q13546 whole entry): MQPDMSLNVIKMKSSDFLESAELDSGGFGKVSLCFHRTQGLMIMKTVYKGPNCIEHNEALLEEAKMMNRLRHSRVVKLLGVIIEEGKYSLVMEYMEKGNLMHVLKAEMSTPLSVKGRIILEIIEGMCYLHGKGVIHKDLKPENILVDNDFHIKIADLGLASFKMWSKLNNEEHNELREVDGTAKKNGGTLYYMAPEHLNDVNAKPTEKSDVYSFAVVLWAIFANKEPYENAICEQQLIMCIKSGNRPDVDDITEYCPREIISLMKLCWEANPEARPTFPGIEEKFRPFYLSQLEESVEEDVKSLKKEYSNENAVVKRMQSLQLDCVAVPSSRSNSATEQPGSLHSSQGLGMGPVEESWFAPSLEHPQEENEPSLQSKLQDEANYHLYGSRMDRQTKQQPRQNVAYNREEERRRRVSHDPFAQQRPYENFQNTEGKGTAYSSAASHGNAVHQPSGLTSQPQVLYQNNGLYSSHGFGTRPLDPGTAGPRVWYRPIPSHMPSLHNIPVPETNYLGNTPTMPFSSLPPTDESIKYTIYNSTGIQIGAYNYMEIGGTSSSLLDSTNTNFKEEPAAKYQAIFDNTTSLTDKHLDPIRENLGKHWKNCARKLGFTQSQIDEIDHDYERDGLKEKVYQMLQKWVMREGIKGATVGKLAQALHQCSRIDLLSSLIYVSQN

[3] = target: Hepatocyte growth factor receptor (Homo sapiens, UniProt P08581); experiment: Displacement of fluorescein labeled ATP probe from His/GST-tagged c-Met (unknown origin) incubated for 60 mins by HTRF assay
[4] = target: T3, Receptor-interacting serine/threonine-protein kinase 2 (Homo sapiens, UniProt O43353); experiment: Displacement of fluorescein labeled ATP probe from His/GST-tagged RIPK2 (unknown origin) incubated for 60 mins by HTRF assay
[5] = target: T2, Receptor-interacting serine/threonine-protein kinase 1; experiment: Displacement of fluorescein labeled ATP probe from full length His/GST-tagged RIPK1 (unknown origin) incubated for 60 mins by HTRF assay
[6] = species on record: Homo sapiens; experiment: (§1) Selectivity index, ratio of IC50 for displacement of fluorescein labeled ATP probe from His/GST-tagged c-Met (unknown origin) incubated for 60 mins by HTRF assay to IC50 for displacement of fluorescein labeled ATP probe from full length His/GST-tagged RIPK3 (unknown origin) incubated for 60 mins by HTRF assay
[7] = Selectivity index, ratio of IC50 for displacement of fluorescein labeled ATP probe from His/GST-tagged RIPK1 (unknown origin) incubated for 60 mins by HTRF assay to IC50 for displacement of fluorescein labeled ATP probe from His/GST-tagged c-Met (unknown origin) incubated for 60 mins by HTRF assay; conditions: human, 1 h
[8] = Selectivity index, ratio of IC50 for displacement of fluorescein labeled ATP probe from His/GST-tagged RIPK2 (unknown origin) incubated for 60 mins by HTRF assay to IC50 for displacement of fluorescein labeled ATP probe from His/GST-tagged c-Met (unknown origin) incubated for 60 mins by HTRF assay; conditions: human, 1 h
[9] = target: T1, Receptor-interacting serine/threonine-protein kinase 3; experiment: Time dependent inhibition of full length His/GST-tagged RIPK3 (unknown origin) measured every 5 mins for 60 mins in presence of fluorescein labeled probe by HTRF assay relative to control
Method in brief: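 Active full-length RIPK3 was preformed as a complex with the fluorescent probe and antibody. Inhibitor was then added as an 11-point concentration-response series, with HTRF read at 5 and 60 min. Time dependency was scored as the fold shift in IC50 between the two reads; ≥5-fold flagged possible slow binding.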
Target sequence in this assay (Q9Y572 whole entry, looked up): as the sequence (Q9Y572 whole entry) above

[10] = target: T1, Receptor-interacting serine/threonine-protein kinase 3; experiment: Displacement of fluorescein labeled probe from full length human GST-tagged RIPK3 expressed in Sf9 cells incubated for 60 mins by HTRF assay
Target sequence in this assay (Q9Y572 whole entry): as the sequence (Q9Y572 whole entry) above

[11] = target: T2, Receptor-interacting serine/threonine-protein kinase 1; experiment: Displacement of fluorescein labeled probe from full length human GST-tagged RIPK1 expressed in Sf9 cells incubated for 60 mins by HTRF assay
[12] = target: T3, Receptor-interacting serine/threonine-protein kinase 2; experiment: Displacement of fluorescein labeled probe from full length human GST-tagged RIPK2 expressed in Sf9 cells incubated for 60 mins by HTRF assay
[13] = target: T1, Receptor-interacting serine/threonine-protein kinase 3; experiment: Time dependent inhibition of full length His/GST-tagged RIPK3 (unknown origin) measured every 5 mins for 60 mins in presence of fluorescein labeled probe by HTRF assay relative to control; conditions: 1 h
Target sequence in this assay (Q9Y572 whole entry, looked up): as the sequence (Q9Y572 whole entry) above

[14] = target: T1, Receptor-interacting serine/threonine-protein kinase 3; experiment: as above; conditions: 1 h; remark: listed apart in the source
Target sequence in this assay (Q9Y572 whole entry, looked up): as the sequence (Q9Y572 whole entry) above

[15] = target: Mitogen-activated protein kinase 14 (Homo sapiens, UniProt Q16539); experiment: Binding affinity to p38alpha (unknown origin); type: ADME
[16] = species on record: Homo sapiens; experiment: as §1, with “RIPK1” for “c-Met”

T3 sequence (O43353 whole entry): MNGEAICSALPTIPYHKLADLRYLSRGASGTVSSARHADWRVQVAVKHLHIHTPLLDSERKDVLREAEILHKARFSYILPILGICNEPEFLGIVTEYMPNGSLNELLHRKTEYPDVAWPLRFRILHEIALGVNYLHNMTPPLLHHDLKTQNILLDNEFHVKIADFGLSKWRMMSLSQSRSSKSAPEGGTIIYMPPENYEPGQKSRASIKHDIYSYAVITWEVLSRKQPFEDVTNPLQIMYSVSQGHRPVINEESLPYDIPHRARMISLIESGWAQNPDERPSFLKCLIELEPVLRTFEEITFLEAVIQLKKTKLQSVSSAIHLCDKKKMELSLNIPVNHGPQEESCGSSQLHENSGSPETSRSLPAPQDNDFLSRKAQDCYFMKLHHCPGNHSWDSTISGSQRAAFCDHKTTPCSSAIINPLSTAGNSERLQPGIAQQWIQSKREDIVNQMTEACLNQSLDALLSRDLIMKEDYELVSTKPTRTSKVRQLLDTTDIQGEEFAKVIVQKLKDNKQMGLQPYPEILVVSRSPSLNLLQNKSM
Sequence of Hepatocyte growth factor receptor (P08581 whole entry): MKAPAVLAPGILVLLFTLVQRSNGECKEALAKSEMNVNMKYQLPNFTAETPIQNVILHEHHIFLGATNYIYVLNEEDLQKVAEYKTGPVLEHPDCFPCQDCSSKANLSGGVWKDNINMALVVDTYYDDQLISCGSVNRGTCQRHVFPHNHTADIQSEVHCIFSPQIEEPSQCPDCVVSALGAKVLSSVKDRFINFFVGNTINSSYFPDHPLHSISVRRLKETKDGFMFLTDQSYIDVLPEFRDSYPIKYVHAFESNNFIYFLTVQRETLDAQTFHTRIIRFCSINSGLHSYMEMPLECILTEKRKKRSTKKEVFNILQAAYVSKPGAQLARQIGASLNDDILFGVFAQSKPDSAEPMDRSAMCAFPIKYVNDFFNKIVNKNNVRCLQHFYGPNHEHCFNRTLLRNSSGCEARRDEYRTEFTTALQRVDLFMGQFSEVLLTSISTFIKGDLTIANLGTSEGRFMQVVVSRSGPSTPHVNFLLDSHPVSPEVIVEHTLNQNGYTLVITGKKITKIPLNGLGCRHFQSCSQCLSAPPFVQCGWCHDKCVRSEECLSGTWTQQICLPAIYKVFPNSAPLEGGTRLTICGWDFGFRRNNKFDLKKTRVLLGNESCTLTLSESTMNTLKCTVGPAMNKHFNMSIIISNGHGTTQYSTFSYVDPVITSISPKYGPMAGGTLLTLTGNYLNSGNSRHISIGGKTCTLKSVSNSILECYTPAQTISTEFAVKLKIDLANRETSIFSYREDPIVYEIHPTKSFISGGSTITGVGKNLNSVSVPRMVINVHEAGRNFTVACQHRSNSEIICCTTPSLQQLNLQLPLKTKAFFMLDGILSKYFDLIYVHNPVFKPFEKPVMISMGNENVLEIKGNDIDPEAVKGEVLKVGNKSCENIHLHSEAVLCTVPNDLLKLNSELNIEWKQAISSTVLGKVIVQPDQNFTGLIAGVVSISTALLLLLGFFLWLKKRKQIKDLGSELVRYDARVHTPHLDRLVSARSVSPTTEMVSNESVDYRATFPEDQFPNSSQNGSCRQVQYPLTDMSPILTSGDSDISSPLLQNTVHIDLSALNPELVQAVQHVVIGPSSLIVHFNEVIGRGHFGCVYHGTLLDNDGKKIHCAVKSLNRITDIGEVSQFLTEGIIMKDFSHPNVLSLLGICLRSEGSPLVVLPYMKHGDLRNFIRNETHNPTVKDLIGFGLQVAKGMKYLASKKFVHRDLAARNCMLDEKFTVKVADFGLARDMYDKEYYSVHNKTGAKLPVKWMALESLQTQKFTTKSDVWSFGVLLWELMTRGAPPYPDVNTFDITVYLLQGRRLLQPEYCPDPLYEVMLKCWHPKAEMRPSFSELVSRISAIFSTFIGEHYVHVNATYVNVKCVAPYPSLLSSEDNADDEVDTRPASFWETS
Sequence of Mitogen-activated protein kinase 14 (Q16539 whole entry): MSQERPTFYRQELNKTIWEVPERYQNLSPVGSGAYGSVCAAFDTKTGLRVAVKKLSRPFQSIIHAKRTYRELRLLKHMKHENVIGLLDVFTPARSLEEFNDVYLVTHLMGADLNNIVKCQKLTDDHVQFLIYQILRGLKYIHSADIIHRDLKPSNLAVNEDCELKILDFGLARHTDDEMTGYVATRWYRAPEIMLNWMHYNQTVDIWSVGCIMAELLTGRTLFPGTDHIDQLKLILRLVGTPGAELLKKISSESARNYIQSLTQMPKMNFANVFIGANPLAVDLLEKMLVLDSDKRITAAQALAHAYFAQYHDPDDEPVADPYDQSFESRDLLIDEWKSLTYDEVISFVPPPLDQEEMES

| SMILES | IC50 [1] [nM] | IC50 [2] [nM] | IC50 [3] [nM] | IC50 [4] [nM] | also measured |
| --- | --- | --- | --- | --- | --- |
| Cc1c(NC(=O)c2cccn(-c3ccc(F)cc3)c2=O)ccc(Oc2ccnc(NC(=O)C3CC3)c2)c1C | 91 | 5500 | 1100 | > 10000 | Ratio IC50 [6]: 100 |
| Cc1cc(NC(=O)c2cccn(-c3ccc(F)cc3)c2=O)cc(C)c1Oc1ccnc(NC(=O)C2CC2)c1 | 88 | 11000 | 300 | 3100 | – |
| Nc1ccc(C#Cc2c(Oc3ccc(NC(=O)c4cccn(-c5ccc(F)cc5)c4=O)cc3F)ccnc2N)nc1 | – | – | – | – | fold change (FC) [9]: 6; IC50 [10]: 0.3 nM; IC50 [11]: 310 nM; IC50 [12]: 2400 nM; fold change (FC) [13]: 6; fold change (FC) [14]: 6 |
| O=C(Nc1ccc(Oc2ccncc2)c2ccccc12)c1cccn(-c2ccc(F)cc2)c1=O | 50 | > 15000 | 12000 | > 15000 | Activity [15]: Active |
| O=C(Nc1ccc(Oc2ccncc2)c(F)c1)c1cccc(-c2ccc(F)cc2)c1 | > 15000 | > 15000 | 4500 | > 15000 | – |
| Cc1ccc(COC(=O)Nc2cc(-c3cc4c([nH]3)CCNC4=O)ccn2)cc1 | – | – | – | – | IC50 [10]: 270 nM; IC50 [11]: 17000 nM; IC50 [12]: 50 nM; fold change (FC) [13]: 2 |

Now from value to compound, other results behind:

| IC50 [1] [nM] | IC50 [2] [nM] | IC50 [3] [nM] | IC50 [4] [nM] | SMILES | also measured |
| --- | --- | --- | --- | --- | --- |
| 8 | 200 | 6.3 | 680 | Cc1cc(NC(=O)c2cccn(-c3ccc(F)cc3)c2=O)ccc1Oc1ccnc(NC(=O)C2CC2)c1 | – |
| 16 | – | – | 3000 | CC#Cc1c(Oc2ccc(NC(=O)c3cccn(-c4ccc(F)cc4)c3=O)cc2F)ccnc1N | IC50 [5]: 600 nM |
| 320 | > 15000 | 500 | 13000 | Cc1cc(NC(=O)c2cccn(-c3ccc(F)cc3)c2=O)cc(C)c1Oc1ccncc1 | – |
| 180 | – | > 1500 | > 15000 | Cc1c(NC(=O)c2cccn(-c3ccc(F)cc3)c2=O)ccc(Oc2ccncc2)c1C | Ratio IC50 [7]: > 10; Ratio IC50 [8]: > 10; Ratio IC50 [6]: > 10; IC50 [5]: > 15000 nM |
| 180 | 1500 | – | > 15000 | O=C(Nc1ccc(Oc2ccnc3[nH]ccc23)c(F)c1)c1cccn(-c2ccc(F)cc2)c1=O | – |
| 2.9 | 180 | 2.5 | 1800 | O=C(Nc1ccc(Oc2ccnc(NC(=O)C3CC3)c2)c(F)c1)c1cccn(-c2ccc(F)cc2)c1=O | Ratio IC50 [16]: 38 |
| 400 | > 15000 | 18 | > 15000 | O=C(Nc1ccc(Oc2ccncc2)c(F)c1)c1cccn(-c2ccc(F)cc2)c1=O | – |
